Experimental data taken from ChEMBL document CHEMBL1255454, “Systematic approach to optimizing specifically targeted antimicrobial peptides against Streptococcus mutans” (2010).
Converted amounts (≈) assume the structure as drawn. The source made the active and inactive calls. The rule behind the calls is not given here. Square brackets hold non-standard residues; d marks the D form. Peptide text beside a SMILES is read from it. Aoc = NCCCCCCCC(=O)O

How the values were obtained:
[1] = system: Streptococcus mutans; assay: Antimicrobial activity against Streptococcus mutans UA159 after 16 to 20 hrs by broth microdilution assay; format: functional
Summary of the method: (§1)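 Broth microdilution. Twofold peptide dilutions were made in 50% BHI–50% sterile water for oral streptococci and in 1× Mueller-Hinton broth for the other bacteria. First round 500 to 0.97 µg/ml; a second round of 64 to 0.5 µg/ml was run in some cases, reporting its mode. Inoculum ~1 × 10^5 CFU/ml, 37°C for 16–20 h. Read A600; MIC taken as complete inhibition or ≥90% turbidity reduction versus peptide-free control.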

[2] = system: Streptococcus sanguinis; assay: Antimicrobial activity against Streptococcus sanguinis NY101 after 16 to 20 hrs by broth microdilution assay; format: functional; summary of the method: as §1
[3] = system: Streptococcus mitis; assay: Antimicrobial activity against Streptococcus mitis ATCC 903 after 16 to 20 hrs by broth microdilution assay; format: functional; summary of the method: as §1
[4] = Antimicrobial activity against Streptococcus gordonii Challis DL1 after 16 to 20 hrs by broth microdilution assay; format: functional, Streptococcus gordonii str. Challis; summary of the method: as §1
[5] = system: Staphylococcus aureus; assay: Antimicrobial activity against methicillin-resistant Staphylococcus aureus after 16 to 20 hrs by broth microdilution assay; format: functional
Summary of the method: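 MRSA grown aerobically in BHI at 37°C. Broth microdilution: 2-fold peptide dilutions in 1× Mueller-Hinton broth, first round 500 to 0.97 µg/ml; if activity below 62.5 µg/ml, sometimes a second round at 64 to 0.5 µg/ml, reporting the mode. Inoculum ~1 × 10^5 CFU/ml, 37°C for 16-20 h. A600 read. MIC = lowest concentration giving complete inhibition or ≥90% turbidity reduction versus peptide-free control.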

[6] = system: Pseudomonas aeruginosa; assay: Antimicrobial activity against Pseudomonas aeruginosa PAK after 16 to 20 hrs by broth microdilution assay; format: functional; summary of the method: as §1
[7] = system: Streptococcus mutans; assay: Antimicrobial activity against Streptococcus mutans UA159 assessed as inhibition of bacterial biofilm formation at 25 uM after 3 mins by fluorescence assay; format: functional
Summary of the method: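 S. mutans UA159 overnight culture was diluted 1:5,000 in TH with 1% sucrose and grown as biofilm for 24 h. Biofilms were exposed 3 min at room temperature to 25 µM fluorescein-labelled peptide in HEPES/NaHCO3/NaCl/MgCl2 buffer with 0.1% CTAB, pH 7.4, then washed twice. Green fluorescence images were taken and biofilm-associated green pixels quantified as binding intensity units.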

[8] = system: Enterococcus faecalis; assay: Antimicrobial activity against Enterococcus faecalis after 16 to 20 hrs by broth microdilution assay; format: functional; summary of the method: as §1
[9] = system: Escherichia coli; assay: Antimicrobial activity against Escherichia coli W3110 after 16 to 20 hrs by broth microdilution assay; format: functional; summary of the method: as §1

| Compound | MIC [1] | MIC [2] | MIC [3] | MIC [4] | MIC [5] | MIC [6] | inhibition [7] | MIC [8] | MIC [9] |
| --- | --- | --- | --- | --- | --- | --- | --- | --- | --- |
| CC[C@H](C)[C@H](NC(=O)[C@H](Cc1ccccc1)NC(=O)[C@H](Cc1cnc[nH]1)NC(=O)[C@H](CCCCN)NC(=O)[C@@H](NC(=O)[C@@H](N)Cc1ccccc1)[C@@H](C)CC)C(=O)N[C@@H](Cc1cnc[nH]1)C(=O)N[C@@H](CCCNC(=N)N)C(=O)N[C@@H](Cc1ccccc1)C(=O)NCCCCCCCC(=O)N[C@@H](CC(C)C)C(=O)N[C@@H](CCC(N)=O)C(=O)N[C@@H](CC(C)C)C(=O)N[C@@H](CC(C)C)C(=O)N[C@@H](CCCCN)C(=O)N[C@@H](CCC(N)=O)C(=O)N[C@@H](CC(C)C)C(=O)N[C@@H](CC(C)C)C(=O)N[C@@H](CCCCN)C(=O)N[C@@H](CC(C)C)C(=O)N[C@@H](CC(C)C)C(=O)N[C@@H](CCCCN)C(=O)N[C@@H](CCC(N)=O)C(=O)N[C@@H](Cc1ccccc1)C(N)=O (H-FIKHFIHRF[Aoc]LQLLKQLLKLLKQF-NH2) | 16 µg/mL (≈ 5.17 µM) | 32 µg/mL (≈ 10.3 µM) | 62.5 µg/mL (≈ 20.2 µM) | 32 µg/mL (≈ 10.3 µM) | 62.5 µg/mL (≈ 20.2 µM) | 62.5 µg/mL (≈ 20.2 µM) |  |  |  |
| CC[C@H](C)[C@H](NC(=O)[C@H](Cc1ccccc1)NC(=O)[C@H](Cc1cnc[nH]1)NC(=O)[C@H](CCCCN)NC(=O)[C@@H](NC(=O)[C@@H](N)Cc1ccccc1)[C@@H](C)CC)C(=O)N[C@@H](Cc1cnc[nH]1)C(=O)N[C@@H](CCCNC(=N)N)C(=O)N[C@@H](Cc1ccccc1)C(=O)NCCCCCCCC(=O)N[C@@H](CCCNC(=N)N)C(=O)N[C@@H](Cc1c[nH]c2ccccc12)C(=O)N[C@@H](CCCNC(=N)N)C(=O)N[C@@H](CCCNC(=N)N)C(=O)N[C@@H](CC(C)C)C(=O)N[C@@H](CC(C)C)C(=O)N[C@@H](CCCCN)C(=O)N[C@@H](CCCCN)C(=O)N[C@@H](CC(C)C)C(=O)N[C@@H](Cc1cnc[nH]1)C(=O)N[C@@H](Cc1cnc[nH]1)C(=O)N[C@@H](CC(C)C)C(=O)N[C@@H](CC(C)C)C(=O)N[C@@H](Cc1cnc[nH]1)C(N)=O (H-FIKHFIHRF[Aoc]RWRRLLKKLHHLLH-NH2) | 16 µg/mL (≈ 4.89 µM) | 32 µg/mL (≈ 9.78 µM) | 32 µg/mL (≈ 9.78 µM) | 32 µg/mL (≈ 9.78 µM) | 62.5 µg/mL (≈ 19.1 µM) | 62.5 µg/mL (≈ 19.1 µM) | Active |  |  |
| CC[C@H](C)[C@H](NC(=O)[C@H](Cc1ccccc1)NC(=O)CCCCCCCNC(=O)[C@H](Cc1ccccc1)NC(=O)[C@H](CCC(N)=O)NC(=O)[C@H](CCCCN)NC(=O)[C@H](CC(C)C)NC(=O)[C@H](CC(C)C)NC(=O)[C@H](CCCCN)NC(=O)[C@H](CC(C)C)NC(=O)[C@H](CC(C)C)NC(=O)[C@H](CCC(N)=O)NC(=O)[C@H](CCCCN)NC(=O)[C@H](CC(C)C)NC(=O)[C@H](CC(C)C)NC(=O)[C@H](CCC(N)=O)NC(=O)[C@@H](N)CC(C)C)C(=O)N[C@@H](CCCCN)C(=O)N[C@@H](Cc1cnc[nH]1)C(=O)N[C@@H](Cc1ccccc1)C(=O)N[C@H](C(=O)N[C@@H](Cc1cnc[nH]1)C(=O)N[C@@H](CCCNC(=N)N)C(=O)N[C@@H](Cc1ccccc1)C(N)=O)[C@@H](C)CC (H-LQLLKQLLKLLKQF[Aoc]FIKHFIHRF-NH2) | 8 µg/mL (≈ 2.59 µM) | 32 µg/mL (≈ 10.3 µM) | 32 µg/mL (≈ 10.3 µM) | 16 µg/mL (≈ 5.17 µM) | 62.5 µg/mL (≈ 20.2 µM) | 32 µg/mL (≈ 10.3 µM) |  |  |  |
| CC[C@H](C)[C@H](NC(=O)[C@H](Cc1ccccc1)NC(=O)CCCCCCCNC(=O)[C@H](Cc1cnc[nH]1)NC(=O)[C@H](CC(C)C)NC(=O)[C@H](CC(C)C)NC(=O)[C@H](Cc1cnc[nH]1)NC(=O)[C@H](Cc1cnc[nH]1)NC(=O)[C@H](CC(C)C)NC(=O)[C@H](CCCCN)NC(=O)[C@H](CCCCN)NC(=O)[C@H](CC(C)C)NC(=O)[C@H](CC(C)C)NC(=O)[C@H](CCCNC(=N)N)NC(=O)[C@H](CCCNC(=N)N)NC(=O)[C@H](Cc1c[nH]c2ccccc12)NC(=O)[C@@H](N)CCCNC(=N)N)C(=O)N[C@@H](CCCCN)C(=O)N[C@@H](Cc1cnc[nH]1)C(=O)N[C@@H](Cc1ccccc1)C(=O)N[C@H](C(=O)N[C@@H](Cc1cnc[nH]1)C(=O)N[C@@H](CCCNC(=N)N)C(=O)N[C@@H](Cc1ccccc1)C(N)=O)[C@@H](C)CC (H-RWRRLLKKLHHLLH[Aoc]FIKHFIHRF-NH2) | 8 µg/mL (≈ 2.44 µM) | 16 µg/mL (≈ 4.89 µM) | 32 µg/mL (≈ 9.78 µM) | 16 µg/mL (≈ 4.89 µM) | 62.5 µg/mL (≈ 19.1 µM) | 32 µg/mL (≈ 9.78 µM) |  |  |  |
| CC[C@H](C)[C@H](NC(=O)[C@H](Cc1ccccc1)NC(=O)CCCCCCCNC(=O)[C@H](Cc1ccccc1)NC(=O)[C@H](Cc1c[nH]c2ccccc12)NC(=O)[C@H](CCCNC(=N)N)NC(=O)[C@H](Cc1c[nH]c2ccccc12)NC(=O)[C@H](CCCNC(=N)N)NC(=O)[C@H](Cc1c[nH]c2ccccc12)NC(=O)[C@@H](N)CCCNC(=N)N)C(=O)N[C@@H](CCCCN)C(=O)N[C@@H](Cc1cnc[nH]1)C(=O)N[C@@H](Cc1ccccc1)C(=O)N[C@H](C(=O)N[C@@H](Cc1cnc[nH]1)C(=O)N[C@@H](CCCNC(=N)N)C(=O)N[C@@H](Cc1ccccc1)C(N)=O)[C@@H](C)CC (H-RWRWRWF[Aoc]FIKHFIHRF-NH2) | 32 µg/mL (≈ 12.5 µM) | 32 µg/mL (≈ 12.5 µM) | 32 µg/mL (≈ 12.5 µM) | 62.5 µg/mL (≈ 24.4 µM) | 62.5 µg/mL (≈ 24.4 µM) | 125 µg/mL (≈ 48.8 µM) |  |  |  |
| H-FHFHLHF-NH2 | 8 µg/mL | 16 µg/mL |  |  | 32 µg/mL | 16 µg/mL | Active | 16 µg/mL | 8 µg/mL |
| H-FIKHFIHRFGGGIKQLLHFFQRF-NH2 | 8 µg/mL | 32 µg/mL | 16 µg/mL | 32 µg/mL | 62.5 µg/mL | 125 µg/mL |  |  |  |
| H-FIKHFIHRFSATLQLLKQLLKLLKQF-NH2 | 16 µg/mL | 16 µg/mL | 32 µg/mL | 8 µg/mL | 62.5 µg/mL | 32 µg/mL |  |  |  |
| H-FIKHFIHRFSATRWRRLLKKLHHLLH-NH2 | 16 µg/mL | 32 µg/mL | 32 µg/mL | 32 µg/mL | 16 µg/mL | 32 µg/mL | Active |  |  |
| H-FIKHFIHRFSGGLQLLKQLLKLLKQF-NH2 | 16 µg/mL | 32 µg/mL | 62.5 µg/mL | 8 µg/mL | 32 µg/mL | 32 µg/mL |  |  |  |
| H-FIKHFIHRFSGGRWRRLLKKLHHLLH-NH2 | 16 µg/mL | 16 µg/mL | 62.5 µg/mL | 32 µg/mL | 32 µg/mL | 32 µg/mL |  |  |  |
| H-FIKHFIHRFSGGRWRWRWF-NH2 | 8 µg/mL | 32 µg/mL | 32 µg/mL | 32 µg/mL | 32 µg/mL | 62.5 µg/mL |  |  |  |
